Reference: ChEMBL document CHEMBL1157464, “1-[(3-Aryloxy-3-aryl)propyl]-1H-imidazoles, new imidazoles with potent activity against Candida albicans and dermatophytes. Synthesis, structure-activity relationship, and molecular modeling studies” (J Med Chem, 2008)
Converted amounts (≈) assume the structure as drawn.

test system: Candida albicans; assay: Antifungal activity against Candida albicans ATCC 10261 at 35 degC after 48 hrs by broth microdilution test; type: functional; settings: Candida albicans, ATCC 10261, 48 h; read-out: MIC
How it was run: (§1)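 Broth microdilution per NCCLS M27-A2. Stocks in 100% DMSO, diluted in RPMI 1640 with 0.165 M MOPS at pH 7.0; final range 0.25–128 µg/mL. Inoculum 1000–5000 cells/mL from SDA subcultures. […] C. parapsilosis ATCC22019 served as QC strain.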

Question: With `Clc1ccc(OC(CCn2ccnc2)c2ccccc2)cc1` (stereo unspecified) as the compound, how does the MIC read?
Answer: 3.3 µg/mL (≈ 10.5 µM)

Question: For `Fc1ccc(C(CCn2ccnc2)Oc2cc(Cl)cc(Cl)c2)cc1` (stereo unspecified), which MIC is on record?
Answer: 8.8 µg/mL (≈ 24.1 µM)

Question: With `Clc1ccc(C(CCn2ccnc2)Oc2ccc(Cl)cc2Cl)cc1` (stereo unspecified) as the compound, how does the MIC read?
Answer: 2.85 µg/mL (≈ 7.47 µM)

Question: With `Clc1ccc(OC(CCn2ccnc2)c2ccc(Cl)cc2)cc1` (stereo unspecified) as the compound, how does the MIC read?
Answer: 5.5 µg/mL (≈ 15.8 µM)

same assay, conditions: Candida albicans, ATCC 10261, 48 h; read-out: MIC50

Question: Which MIC50 does the source give for `Clc1ccc(OC(CCn2ccnc2)c2ccccc2)cc1` (stereo unspecified) here?
Answer: 2 µg/mL (≈ 6.39 µM)

Question: For `Fc1ccc(C(CCn2ccnc2)Oc2cc(Cl)cc(Cl)c2)cc1` (stereo unspecified), which MIC50 is on record?
Answer: 8 µg/mL (≈ 21.9 µM)

Question: For `Clc1ccc(C(CCn2ccnc2)Oc2ccc(Cl)cc2Cl)cc1` (stereo unspecified), which MIC50 is on record?
Answer: 2 µg/mL (≈ 5.24 µM)

Question: With `Clc1ccc(OC(CCn2ccnc2)c2ccc(Cl)cc2)cc1` (stereo unspecified) as the compound, how does the MIC50 read?
Answer: 4 µg/mL (≈ 11.5 µM)

same assay, conditions: Candida albicans, ATCC 10261, 48 h; read-out: MIC90

Question: For `Clc1ccc(OC(CCn2ccnc2)c2ccccc2)cc1` (stereo unspecified), which MIC90 is on record?
Answer: 4 µg/mL (≈ 12.8 µM)

Question: With `Fc1ccc(C(CCn2ccnc2)Oc2cc(Cl)cc(Cl)c2)cc1` (stereo unspecified) as the compound, how does the MIC90 read?
Answer: 16 µg/mL (≈ 43.8 µM)

Question: With `Clc1ccc(C(CCn2ccnc2)Oc2ccc(Cl)cc2Cl)cc1` (stereo unspecified) as the compound, how does the MIC90 read?
Answer: 4 µg/mL (≈ 10.5 µM)

Question: With `Clc1ccc(OC(CCn2ccnc2)c2ccc(Cl)cc2)cc1` (stereo unspecified) as the compound, how does the MIC90 read?
Answer: 8 µg/mL (≈ 23 µM)

test system: not listed separately; assay: Cytotoxicity against human U937 cells assessed as reduction of cell viability after 24 hrs by MTT assay; type: cell-based, U-937; settings: not given
How it was run: (§2)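 U937 and K562 cells, from ATCC, plated at 5 × 10^4/mL in phenol-red-free RPMI-1640 with 20% FBS and penicillin/streptomycin. Compounds added 2 h later at 25–100 µg/mL, then 24 h at 37 °C. MTT at 1 mg/mL for 3 h, formazan dissolved in isopropanol with 0.1 N HCl, absorbance read at 570 nm. CC50 is the concentration reducing viability by 50% versus the drug-free control.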

Question: With `Clc1ccc(OC(CCn2ccnc2)c2ccccc2)cc1` (stereo unspecified) as the compound, how does the CC50 at 24 h read?
Answer: 200 µM

Question: For `Fc1ccc(C(CCn2ccnc2)Oc2cc(Cl)cc(Cl)c2)cc1` (stereo unspecified), which CC50 at 24 h is on record?
Answer: 160 µM

Question: Which CC50 at 24 h does the source give for `Clc1ccc(C(CCn2ccnc2)Oc2ccc(Cl)cc2Cl)cc1` (stereo unspecified) here?
Answer: 172 µM

Question: With `Clc1ccc(OC(CCn2ccnc2)c2ccc(Cl)cc2)cc1` (stereo unspecified) as the compound, how does the CC50 at 24 h read?
Answer: 327 µM

test system: Candida parapsilosis; assay: Antifungal activity against Candida parapsilosis ATCC 22019 at 35 degC after 48 hrs by broth microdilution test; type: functional; settings: Lodderomyces parapsilosis, ATCC 22019, 48 h; read-out: MFC; how it was run: as §1

Question: With `Clc1ccc(OC(CCn2ccnc2)c2ccccc2)cc1` (stereo unspecified) as the compound, how does the MFC read?
Answer: 32 µg/mL (≈ 102 µM)

Question: With `Fc1ccc(C(CCn2ccnc2)Oc2cc(Cl)cc(Cl)c2)cc1` (stereo unspecified) as the compound, how does the MFC read?
Answer: 4 µg/mL (≈ 11 µM)

Question: Which MFC does the source give for `Clc1ccc(C(CCn2ccnc2)Oc2ccc(Cl)cc2Cl)cc1` (stereo unspecified) here?
Answer: 8 µg/mL (≈ 21 µM)

Question: For `Clc1ccc(OC(CCn2ccnc2)c2ccc(Cl)cc2)cc1` (stereo unspecified), which MFC is on record?
Answer: 8 µg/mL (≈ 23 µM)

same assay, conditions: Lodderomyces parapsilosis, ATCC 22019, 48 h; read-out: MIC

Question: With `Clc1ccc(OC(CCn2ccnc2)c2ccccc2)cc1` (stereo unspecified) as the compound, how does the MIC read?
Answer: 4 µg/mL (≈ 12.8 µM)

Question: With `Fc1ccc(C(CCn2ccnc2)Oc2cc(Cl)cc(Cl)c2)cc1` (stereo unspecified) as the compound, how does the MIC read?
Answer: 1 µg/mL (≈ 2.74 µM)

Question: For `Clc1ccc(C(CCn2ccnc2)Oc2ccc(Cl)cc2Cl)cc1` (stereo unspecified), which MIC is on record?
Answer: 1 µg/mL (≈ 2.62 µM)

Question: Which MIC does the source give for `Clc1ccc(OC(CCn2ccnc2)c2ccc(Cl)cc2)cc1` (stereo unspecified) here?
Answer: 4 µg/mL (≈ 11.5 µM)

test system: not listed separately; assay: Cytotoxicity against human K562 cells after assessed as reduction of cell viability 24 hrs by MTT assay; type: cell-based; settings: not given; how it was run: as §2

Question: For `Clc1ccc(OC(CCn2ccnc2)c2ccccc2)cc1` (stereo unspecified), which CC50 at 24 h is on record?
Answer: 256 µM

Question: With `Fc1ccc(C(CCn2ccnc2)Oc2cc(Cl)cc(Cl)c2)cc1` (stereo unspecified) as the compound, how does the CC50 at 24 h read?
Answer: 98.1 µM

Question: For `Clc1ccc(C(CCn2ccnc2)Oc2ccc(Cl)cc2Cl)cc1` (stereo unspecified), which CC50 at 24 h is on record?
Answer: 68.8 µM

Question: Which CC50 at 24 h does the source give for `Clc1ccc(OC(CCn2ccnc2)c2ccc(Cl)cc2)cc1` (stereo unspecified) here?
Answer: 265 µM

test system: Arthrodermataceae; assay: Antifungal activity against dermatophytes at 28 degC after 48 to 96 hrs by broth microdilution test; settings: not given

Question: With `Clc1ccc(OC(CCn2ccnc2)c2ccccc2)cc1` (stereo unspecified) as the compound, how does the MFC50 read?
Answer: 16 µg/mL (≈ 51.2 µM)

Question: Which MFC50 does the source give for `Fc1ccc(C(CCn2ccnc2)Oc2cc(Cl)cc(Cl)c2)cc1` (stereo unspecified) here?
Answer: 32 µg/mL (≈ 87.6 µM)

Question: Which MFC50 does the source give for `Clc1ccc(C(CCn2ccnc2)Oc2ccc(Cl)cc2Cl)cc1` (stereo unspecified) here?
Answer: 8 µg/mL (≈ 21 µM)

test system: Arthrodermataceae; assay: Antifungal activity against dermatophytes at 28 degC after 5 days by broth microdilution test; settings: not given

Question: Which MFC90 does the source give for `Clc1ccc(OC(CCn2ccnc2)c2ccccc2)cc1` (stereo unspecified) here?
Answer: 32 µg/mL (≈ 102 µM)

Question: Which MFC90 does the source give for `Fc1ccc(C(CCn2ccnc2)Oc2cc(Cl)cc(Cl)c2)cc1` (stereo unspecified) here?
Answer: 32 µg/mL (≈ 87.6 µM)

Question: For `Clc1ccc(C(CCn2ccnc2)Oc2ccc(Cl)cc2Cl)cc1` (stereo unspecified), which MFC90 is on record?
Answer: 16 µg/mL (≈ 41.9 µM)

same assay, conditions: Arthrodermataceae

Question: Which MFC does the source give for `Clc1ccc(OC(CCn2ccnc2)c2ccccc2)cc1` (stereo unspecified) here?
Answer: 25.6 µg/mL (≈ 81.8 µM)

Question: Which MFC does the source give for `Fc1ccc(C(CCn2ccnc2)Oc2cc(Cl)cc(Cl)c2)cc1` (stereo unspecified) here?
Answer: 28.5 µg/mL (≈ 78 µM)

Question: Which MFC does the source give for `Clc1ccc(C(CCn2ccnc2)Oc2ccc(Cl)cc2Cl)cc1` (stereo unspecified) here?
Answer: 11 µg/mL (≈ 28.8 µM)

test system: Candida albicans; assay: Antifungal activity against fluconazole-sensitive Candida albicans Fe40 at 35 degC after 48 hrs by broth microdilution test; type: functional; settings: not given; how it was run: as §1

Question: With `Clc1ccc(OC(CCn2ccnc2)c2ccccc2)cc1` (stereo unspecified) as the compound, how does the MIC read?
Answer: 2 µg/mL (≈ 6.39 µM)

Question: Which MIC does the source give for `Fc1ccc(C(CCn2ccnc2)Oc2cc(Cl)cc(Cl)c2)cc1` (stereo unspecified) here?
Answer: 8 µg/mL (≈ 21.9 µM)

Question: Which MIC does the source give for `Clc1ccc(C(CCn2ccnc2)Oc2ccc(Cl)cc2Cl)cc1` (stereo unspecified) here?
Answer: 2 µg/mL (≈ 5.24 µM)

Question: With `Clc1ccc(OC(CCn2ccnc2)c2ccc(Cl)cc2)cc1` (stereo unspecified) as the compound, how does the MIC read?
Answer: 4 µg/mL (≈ 11.5 µM)

test system: Candida albicans; assay: Antifungal activity against Candida albicans ATCC 10261 at 35 degC after 48 to 96 hrs by broth microdilution test; type: functional; settings: not given
How it was run: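 Minimal fungicidal concentration for Candida. […] MFC is the lowest concentration allowing fewer than two colonies (99% killing).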

Question: With `Clc1ccc(OC(CCn2ccnc2)c2ccccc2)cc1` (stereo unspecified) as the compound, how does the MFC50 read?
Answer: 8 µg/mL (≈ 25.6 µM)

Question: What about the MFC90 of the same compound?
Answer: 16 µg/mL (≈ 51.2 µM)

Question: Which MFC50 does the source give for `Fc1ccc(C(CCn2ccnc2)Oc2cc(Cl)cc(Cl)c2)cc1` (stereo unspecified) here?
Answer: 16 µg/mL (≈ 43.8 µM)

Question: And the MFC90?
Answer: 16 µg/mL (≈ 43.8 µM)

Question: Which MFC50 does the source give for `Clc1ccc(C(CCn2ccnc2)Oc2ccc(Cl)cc2Cl)cc1` (stereo unspecified) here?
Answer: 4 µg/mL (≈ 10.5 µM)

Question: And the MFC90?
Answer: 8 µg/mL (≈ 21 µM)

Question: For `Clc1ccc(OC(CCn2ccnc2)c2ccc(Cl)cc2)cc1` (stereo unspecified), which MFC50 is on record?
Answer: 16 µg/mL (≈ 46.1 µM)

Question: And the MFC90?
Answer: 32 µg/mL (≈ 92.2 µM)

same assay, conditions: Candida albicans, ATCC 10261; read-out: MFC

Question: Which MFC does the source give for `Clc1ccc(OC(CCn2ccnc2)c2ccccc2)cc1` (stereo unspecified) here?
Answer: 10.3 µg/mL (≈ 32.9 µM)

Question: For `Fc1ccc(C(CCn2ccnc2)Oc2cc(Cl)cc(Cl)c2)cc1` (stereo unspecified), which MFC is on record?
Answer: 11.7 µg/mL (≈ 32 µM)

Question: Which MFC does the source give for `Clc1ccc(C(CCn2ccnc2)Oc2ccc(Cl)cc2Cl)cc1` (stereo unspecified) here?
Answer: 5.12 µg/mL (≈ 13.4 µM)

Question: With `Clc1ccc(OC(CCn2ccnc2)c2ccc(Cl)cc2)cc1` (stereo unspecified) as the compound, how does the MFC read?
Answer: 21.5 µg/mL (≈ 61.9 µM)

test system: Arthrodermataceae; assay: Antifungal activity against dermatophytes at 28 degC after 7 days by broth microdilution test; type: functional; settings: 168 h
How it was run: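 Ten clinical isolates (two M. canis, five M. gypseum, three T. mentagrophytes) tested by NCCLS M38-A broth microdilution in MOPS-buffered RPMI 1640, pH 7.0, over 0.25–128 µg/mL. Conidial/hyphal suspension from PDA slants (28 °C, 7 days) adjusted to 65–70% transmittance at OD530, then diluted 1:50.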

Question: Which MIC does the source give for `Clc1ccc(OC(CCn2ccnc2)c2ccccc2)cc1` (stereo unspecified) here?
Answer: 18.4 µg/mL (≈ 58.8 µM)

Question: What about the MIC50 of the same compound?
Answer: 16 µg/mL (≈ 51.2 µM)

Question: And the MIC90?
Answer: 32 µg/mL (≈ 102 µM)

Question: What does the source list for `Fc1ccc(C(CCn2ccnc2)Oc2cc(Cl)cc(Cl)c2)cc1` (stereo unspecified)?
Answer: MIC: 16.2 µg/mL (≈ 44.4 µM); MIC50: 16 µg/mL (≈ 43.8 µM); MIC90: 16 µg/mL (≈ 43.8 µM)

Question: What does the source list for `Clc1ccc(C(CCn2ccnc2)Oc2ccc(Cl)cc2Cl)cc1` (stereo unspecified)?
Answer: MIC: 9.8 µg/mL (≈ 25.7 µM); MIC50: 8 µg/mL (≈ 21 µM); MIC90: 16 µg/mL (≈ 41.9 µM)

test system: Candida albicans; assay: Antifungal activity against fluconazole-resistant Candida albicans isolated from oropharyngeal or vaginal disease patient after 48 hrs by broth microdilution test; type: functional; settings: not given

Question: With `Clc1ccc(OC(CCn2ccnc2)c2ccccc2)cc1` (stereo unspecified) as the compound, how does the MIC read?
Answer: 6.4 µg/mL (≈ 20.5 µM)

Question: For `Fc1ccc(C(CCn2ccnc2)Oc2cc(Cl)cc(Cl)c2)cc1` (stereo unspecified), which MIC is on record?
Answer: 12.8 µg/mL (≈ 35 µM)

Question: For `Clc1ccc(C(CCn2ccnc2)Oc2ccc(Cl)cc2Cl)cc1` (stereo unspecified), which MIC is on record?
Answer: 6.4 µg/mL (≈ 16.8 µM)

Question: With `Clc1ccc(OC(CCn2ccnc2)c2ccc(Cl)cc2)cc1` (stereo unspecified) as the compound, how does the MIC read?
Answer: 8 µg/mL (≈ 23 µM)
